Data: ChEMBL document CHEMBL4330165, “Absolute Configuration of Bioactive Azaphilones from the Marine-Derived Fungus Pleosporales sp. CF09-1” (2019)
Converted amounts (≈) assume the structure as drawn.

Tests used:
Type in all cases: functional
Alternaria brassicicola = experiment: Antifungal activity against Alternaria brassicicola CICC 2646 after 48 hrs by broth dilution assay; details: CICC 2646, 48 h
How it was run: (§1)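 Conventional broth dilution. Fungi were grown on PDA at 28 °C for 72 h. Seed culture was diluted in PYG (peptone 1.0%, glucose 2.0%, yeast extract 1.0%) in 96-well plates. DMSO stocks (10 mg/mL) were serially diluted to in-test 0.78–100 μg/mL. Plates were incubated 48 h at 28 °C, humidified. Ketoconazole was the positive control and DMSO the negative control. MIC was the endpoint.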

Botryosphaeria dothidea = experiment: Antifungal activity against Botryosphaeria dothidea CICC 2678 after 48 hrs by broth dilution assay; details: CICC 2678, 48 h; how it was run: as §1
Fusarium oxysporum = experiment: Antifungal activity against […] oxysporum CICC 41029 after 48 hrs by broth dilution assay; details: CICC 41029, 48 h; how it was run: as §1
Vibrio alginolyticus = experiment: Antibacterial activity against Vibrio alginolyticus CICC 21664 after 48 hrs by broth dilution method; details: CICC 21664, 48 h
How it was run: (§2)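 Microbroth dilution in LB medium (peptone 10 g/L, yeast extract 5 g/L, NaCl 10 g/L). Ciprofloxacin served as positive control. MIC was read as the endpoint.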

Vibrio anguillarum = experiment: Antibacterial activity against Vibrio anguillarum CICC 10475 after 48 hrs by broth dilution method; how it was run: as §2
Vibrio parahaemolyticus = experiment: Antibacterial activity against Vibrio parahaemolyticus CICC 10552 after 48 hrs by broth dilution method; how it was run: as §2

With C/C=C(\C)[C@H](OC(C)=O)[C@H](C)C(=O)O[C@@]1(C)C(=O)C=C2C=C(C3=C(C)CCCC3=O)OC=C2C1=O the MIC (Alternaria brassicicola) was 13 µg/mL (≈ 26.9 µM), the MIC (Botryosphaeria dothidea) was 13 µg/mL (≈ 26.9 µM) and the MIC (Fusarium oxysporum) was 6.3 µg/mL (≈ 13.1 µM).

With C/C=C(\C)[C@H](OC(C)=O)[C@H](C)C(=O)O[C@@]1(C)C(=O)C=C2C=C(c3c(C)cccc3O)OC=C2C1=O the MIC (Alternaria brassicicola) was 6.3 µg/mL (≈ 13.1 µM), the MIC (Botryosphaeria dothidea) was 3.1 µg/mL (≈ 6.45 µM) and the MIC (Fusarium oxysporum) was 25 µg/mL (≈ 52 µM).

With C/C=C(\C)[C@H](OC(C)=O)[C@H](C)C(=O)O[C@@]1(C)C(=O)C2=COC(C3=C(C)CCCC3=O)=CC2=C(Cl)C1=O the MIC (Alternaria brassicicola) was 1.6 µg/mL (≈ 3.09 µM), the MIC (Botryosphaeria dothidea) was 13 µg/mL (≈ 25.1 µM) and the MIC (Fusarium oxysporum) was 1.6 µg/mL (≈ 3.09 µM).

For CO[C@@H]1CO[C@@]2(CC3=CC(=O)[C@@](C)(O)[C@@H](OC(=O)c4c(C)cc(O)cc4O)[C@@H]3CO2)C1, the MIC (Alternaria brassicicola) was over 50 µg/mL, the MIC (Botryosphaeria dothidea) was over 50 µg/mL and the MIC (Fusarium oxysporum) was over 50 µg/mL. The MIC (Vibrio alginolyticus) was 25 µg/mL (≈ 57.5 µM).

For CO[C@H]1CO[C@@]2(CC3=CC(=O)[C@@](C)(O)[C@@H](OC(=O)c4c(C)cc(O)cc4O)[C@@H]3CO2)C1, the MIC (Alternaria brassicicola) was over 50 µg/mL, the MIC (Botryosphaeria dothidea) was over 50 µg/mL and the MIC (Fusarium oxysporum) was over 50 µg/mL. It also gave an MIC (Vibrio alginolyticus) of 25 µg/mL (≈ 57.5 µM).

COC(CO)CC1=CC2=CC(=O)[C@@](C)(O)[C@@H](OC(=O)c3c(C)cc(O)cc3O)[C@@H]2CO1 (stereo in doubt; 6) was tested, and the MIC (Vibrio anguillarum) was 13 µg/mL (≈ 29.9 µM) and the MIC (Vibrio parahaemolyticus) was 6.3 µg/mL (≈ 14.5 µM).

Work on COC(CO)CC1=CC2=CC(=O)[C@@](C)(O)[C@@H](OC(=O)c3c(C)cc(O)cc3O)[C@@H]2CO1 (stereo in doubt; 7) yielded an MIC (Vibrio anguillarum) of 6.3 µg/mL (≈ 14.5 µM) and an MIC (Vibrio parahaemolyticus) of 25 µg/mL (≈ 57.5 µM).

With O=C(O)c1cn(C2CC2)c2cc(N3CCNCC3)c(F)cc2c1=O [CIPROFLOXACIN] the MIC (Vibrio anguillarum; Vibrio anguillarum, CICC 10475, 48 h, read-out: MIC) was 6.3 µg/mL (≈ 19 µM), the MIC (Vibrio parahaemolyticus; Vibrio parahaemolyticus, CICC 10552, 48 h, read-out: MIC) was 3.1 µg/mL (≈ 9.36 µM) and the MIC (Vibrio alginolyticus) was 13 µg/mL (≈ 39.2 µM).

With CC(=O)N1CCN(c2ccc(OCC3COC(Cn4ccnc4)(c4ccc(Cl)cc4Cl)O3)cc2)CC1 (configuration not stated) [KETOCONAZOLE] the MIC (Alternaria brassicicola) was 3.1 µg/mL (≈ 5.83 µM), the MIC (Botryosphaeria dothidea) was 3.1 µg/mL (≈ 5.83 µM) and the MIC (Fusarium oxysporum) was 6.3 µg/mL (≈ 11.9 µM).
